According to ChEMBL document CHEMBL1157565, “Discovery of 1-[3-(4-bromo-2-methyl-2h-pyrazol-3-yl)-4-methoxyphenyl]-3-(2,4-difluorophenyl)urea (nelotanserin) and related 5-hydroxytryptamine2A inverse agonists for the treatment of insomnia” (J Med Chem, 2010):
Activity calls are given as the source filed them. The calls are words filed in the database; no cut-off is given here.

Assays:
Rattus norvegicus [1] = test: Effect on behavioral activity in Wistar rat assessed as increase in non-rapid eye movement delta power at 1.4 mg/kg, po after 1 hr; format: functional, organism-based; parameters: dose 1.4 mg/kg
Procedure, shortened: (§1)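 Male Wistar rats (300 ± 25 g) implanted for continuous EEG/EMG recording, 1 week recovery. Repeated-measures design: each rat received each treatment, including 80% Tween-80 vehicle, in random order by oral gavage. Non-REM sleep parameters scored hourly after dosing; at least five rats per compound.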

[2] = target: T1, 5-hydroxytryptamine receptor 2A (Homo sapiens, UniProt P28223); test: Activity at human 5HT2A receptor expressed in HEK293 cells assessed as [3H]inositol phosphate production by scintillation counting; format: functional, cell-based
Procedure, shortened: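 HEK-293 cells transiently transfected with a mutated, constitutively active h5-HT2A receptor, labeled 18 h with […] [3H]myoinositol in serum- and myoinositol-free DMEM. Then 3 h at 37 °C in HBSS with LiCl (10 mM final), pargyline and compound. Lysis with ice-cold 0.1 M formic acid; total [3H]IP separated on AG1-X8 resin and counted by scintillation. Inverse-agonist pIC50.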

Rattus norvegicus [3] = test: Effect on behavioral activity in Wistar rat assessed as increase in non-rapid eye movement delta power at 1.4 mg/kg, po after 2 hrs; format: functional, organism-based; parameters: dose 1.4 mg/kg; procedure, shortened: as §1
[4] = Half life in Wistar rat at 1.4 mg/kg, po; format: ADME, organism-based; parameters: dose 1.4 mg/kg, route oral; conditions: in vivo
Procedure, shortened: (§2)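 Male Wistar rats, fasted overnight, single oral dose in 80% Tween-80/20% water. Jugular vein blood sampled serially over 24 h ([…]); sodium-heparin plasma stored at -70 °C, quantified by HPLC/MS/MS (LLOQ 1 ng/mL, ULOQ 2000 ng/mL). n = 2-3 animals; noncompartmental analysis; values as mean ± SD.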

[5] = Cmax in Wistar rat at 1.4 mg/kg, po; format: ADME, organism-based; parameters: dose 1.4 mg/kg, route oral; conditions: in vivo; procedure, shortened: as §2
[6] = Tmax in Wistar rat at 1.4 mg/kg, po; format: ADME, organism-based; parameters: dose 1.4 mg/kg, route oral; conditions: in vivo; procedure, shortened: as §2
[7] = target: T2, 5-hydroxytryptamine receptor 2C (Homo sapiens, UniProt P28335); test: Displacement of [125I]DOI from human recombinant 5HT2C receptor expressed in HEK293 cells by scintillation counting
T2 sequence (P28335 whole entry): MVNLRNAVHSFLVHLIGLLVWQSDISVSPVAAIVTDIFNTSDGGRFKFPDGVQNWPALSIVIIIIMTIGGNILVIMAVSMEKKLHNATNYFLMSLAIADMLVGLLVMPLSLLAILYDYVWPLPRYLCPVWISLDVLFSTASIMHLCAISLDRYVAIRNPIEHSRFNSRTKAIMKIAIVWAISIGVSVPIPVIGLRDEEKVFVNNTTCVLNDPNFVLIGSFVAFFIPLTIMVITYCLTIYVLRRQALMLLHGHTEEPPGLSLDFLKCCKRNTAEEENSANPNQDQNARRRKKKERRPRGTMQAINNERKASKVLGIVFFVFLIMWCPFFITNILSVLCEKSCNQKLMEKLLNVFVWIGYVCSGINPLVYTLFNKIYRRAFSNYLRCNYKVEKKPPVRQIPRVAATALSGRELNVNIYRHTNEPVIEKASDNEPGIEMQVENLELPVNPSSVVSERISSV

Rattus norvegicus [8] = test: Effect on behavioral activity in Wistar rat assessed as decrease in number of non-rapid eye movement bouts at 1.4 mg/kg, po after 2 hrs; format: functional, organism-based; parameters: dose 1.4 mg/kg; procedure, shortened: as §1
[9] = target: T1, 5-hydroxytryptamine receptor 2A; test: Displacement of [3H]DOI from human recombinant 5HT2A receptor expressed in HEK293 cells by scintillation counting; format: cell-based; conditions: in the assay text read “[125I]DOI” for “[3H]DOI”
Procedure, shortened: (§3)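 Crude membranes (5-25 μg protein) from HEK293 cells stably expressing human 5-HT2A or 5-HT2C. Radioligand [125I]DOI at 0.5 nM final; 10 μM cold DOI defines nonspecific binding. Buffer 20 mM HEPES pH 7.4, 10 mM MgCl2; 1 h at room temperature. Eight concentrations (1 pM–10 μM), each in triplicate. Vacuum filtration on GF/C, Tris wash, scintillation counting; pKi.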

[10] = AUC (0 to infinity) in Wistar rat at 1.4 mg/kg, po; format: ADME, organism-based; parameters: time infinity, dose 1.4 mg/kg, route oral; conditions: plasma; procedure, shortened: as §2
Rattus norvegicus [11] = test: Effect on behavioral activity in po dosed Sprague-Dawley rat assessed as reversal of DOI-induced inhibition of rearing behavior; format: functional
Procedure, shortened: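 Adult male Sprague-Dawley rats dosed orally with compound 45 min before DOI (0.3 mg/kg), which lowers rearing. Fifteen minutes later, rearing recorded in photocell-monitored locomotor activity cages. A dose-response curve for reversal of DOI-induced rearing decrease yields an ED50.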

[12] = target: T1, 5-hydroxytryptamine receptor 2A; test: Displacement of [125I]DOI from human recombinant 5HT2A receptor expressed in HEK293 cells by scintillation counting
[13] = AUC (0 to infinity) in Wistar rat at 1.5 mg/kg, po; format: ADME, organism-based; parameters: time infinity, dose 1.5 mg/kg, route oral; conditions: plasma; procedure, shortened: as §2
[14] = Half life in Wistar rat at 1.5 mg/kg, po; format: ADME, organism-based; parameters: dose 1.5 mg/kg, route oral; conditions: in vivo; procedure, shortened: as §2
[15] = target: 5-hydroxytryptamine receptor 2A (Rattus norvegicus, UniProt P14842); test: Displacement of [125I]DOI from rat recombinant 5HT2A receptor by scintillation counting
[16] = target: T2, 5-hydroxytryptamine receptor 2C; test: Displacement of [3H]DOI from human recombinant 5HT2C receptor expressed in HEK293 cells by scintillation counting; format: cell-based; conditions: in the assay text read “[125I]DOI” for “[3H]DOI”; procedure, shortened: as §3
[17] = Cmax in Wistar rat at 1.5 mg/kg, po; format: ADME, organism-based; parameters: dose 1.5 mg/kg, route oral; conditions: in vivo; procedure, shortened: as §2
[18] = Tmax in Wistar rat at 1.5 mg/kg, po; format: ADME, organism-based; parameters: dose 1.5 mg/kg, route oral; conditions: in vivo; procedure, shortened: as §2
[19] = Tmax in Wistar rat at 1.0 mg/kg, po; format: ADME, organism-based; parameters: dose 1 mg/kg, route oral; conditions: in vivo; procedure, shortened: as §2
Rattus norvegicus [20] = test: Effect on behavioral activity in Wistar rat assessed as increase in non-rapid eye movement delta power at 1 mg/kg, po after 2 hrs; format: functional, organism-based; parameters: dose 1 mg/kg; procedure, shortened: as §1
[21] = Half life in Wistar rat at 1.0 mg/kg, po; format: ADME, organism-based; parameters: dose 1 mg/kg, route oral; conditions: in vivo; procedure, shortened: as §2
[22] = AUC (0 to infinity) in Wistar rat at 1.0 mg/kg, po; format: ADME, organism-based; parameters: time infinity, dose 1 mg/kg, route oral; conditions: plasma; procedure, shortened: as §2
[23] = Cmax in Wistar rat at 1.0 mg/kg, po; format: ADME, organism-based; parameters: dose 1 mg/kg, route oral; conditions: in vivo; procedure, shortened: as §2
Rattus norvegicus [24] = test: Effect on behavioral activity in Wistar rat assessed as increase in non-rapid eye movement bout length at 1 mg/kg, po after 2 hrs; format: functional, organism-based; parameters: dose 1 mg/kg; procedure, shortened: as §1

T1 sequence (P28223 whole entry): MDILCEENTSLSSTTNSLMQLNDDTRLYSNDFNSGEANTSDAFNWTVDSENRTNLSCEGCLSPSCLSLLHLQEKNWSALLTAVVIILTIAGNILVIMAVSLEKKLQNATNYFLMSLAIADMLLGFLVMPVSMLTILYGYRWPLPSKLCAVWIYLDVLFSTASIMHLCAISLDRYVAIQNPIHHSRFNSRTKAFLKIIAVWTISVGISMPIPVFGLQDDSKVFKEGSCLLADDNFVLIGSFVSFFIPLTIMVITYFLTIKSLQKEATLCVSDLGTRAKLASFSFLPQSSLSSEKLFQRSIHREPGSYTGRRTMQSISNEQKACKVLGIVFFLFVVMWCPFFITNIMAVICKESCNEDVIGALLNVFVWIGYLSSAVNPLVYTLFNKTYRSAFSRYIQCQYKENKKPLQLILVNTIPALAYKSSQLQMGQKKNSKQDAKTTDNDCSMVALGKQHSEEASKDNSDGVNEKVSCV
Sequence of 5-hydroxytryptamine receptor 2A (Rattus norvegicus, UniProt P14842) (P14842 whole entry): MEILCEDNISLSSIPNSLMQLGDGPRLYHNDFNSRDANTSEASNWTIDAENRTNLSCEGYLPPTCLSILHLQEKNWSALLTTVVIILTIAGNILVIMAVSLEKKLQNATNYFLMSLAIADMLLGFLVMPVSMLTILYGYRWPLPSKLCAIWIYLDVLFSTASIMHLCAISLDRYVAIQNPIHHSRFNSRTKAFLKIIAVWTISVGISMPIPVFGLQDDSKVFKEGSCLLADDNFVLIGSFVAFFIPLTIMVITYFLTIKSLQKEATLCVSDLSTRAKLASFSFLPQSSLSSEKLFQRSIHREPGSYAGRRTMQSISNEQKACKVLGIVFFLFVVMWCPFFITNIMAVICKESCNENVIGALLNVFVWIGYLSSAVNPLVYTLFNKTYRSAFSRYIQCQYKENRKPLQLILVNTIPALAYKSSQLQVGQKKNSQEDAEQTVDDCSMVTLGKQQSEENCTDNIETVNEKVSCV

COc1ccc(NC(=O)Nc2ccc(F)cc2)cc1-c1c(Br)cnn1C
Activity (Rattus norvegicus [1]): Active | IC50 ([2]; read-out: pIC50 (converted)): 0.251 nM | Activity (Rattus norvegicus [3]): Active | half-life [4]: 2 h | Cmax [5]: 85 ng/mL | Tmax [6]: 4 h | Ki [7]: 31.6 nM | Activity (Rattus norvegicus [8]): Active | Ki [9]: 0.251 nM | AUC(0-inf) [10]: 507 ng·h/mL | ED50 (Rattus norvegicus [11]): 0.7 mg/kg

COc1ccc(NC(=O)Nc2cc(C(F)(F)F)cc(C(F)(F)F)c2)cc1-c1c(Br)cnn1C
IC50 ([2]; read-out: pIC50 (converted)): 2 nM | Ki [12]: 0.398 nM | Ki [7]: 31.6 nM

COc1ccc(NC(=O)Nc2cc(C(F)(F)F)cc(C(F)(F)F)c2)cc1-c1c(Cl)cnn1C
IC50 ([2]; read-out: pIC50 (converted)): 3.98 nM | Ki [7]: 63.1 nM | Ki [9]: 1 nM

COc1ccc(NC(=O)Nc2ccc(Cl)cc2)cc1-c1c(Cl)cnn1C
IC50 ([2]; read-out: pIC50 (converted)): 0.501 nM | Activity (Rattus norvegicus [3]): Active | AUC(0-inf) [13]: 478 ng·h/mL | half-life [14]: 5 h | Ki [9]: 0.158 nM | Ki [15]: 2 nM | Ki [16]: 10 nM | ED50 (Rattus norvegicus [11]): 0.7 mg/kg | Cmax [17]: 41 ng/mL | Tmax [18]: 6 h

COc1ccc(NC(=O)Nc2ccc(C(C)C)cc2)cc1-c1c(Br)cnn1C
IC50 ([2]; read-out: pIC50 (converted)): 2.51 nM | Ki [12]: 0.316 nM | Ki [16]: 25.1 nM

COc1ccc(NC(=O)Nc2ccc(Cl)cc2)cc1-c1ccnn1C
IC50 ([2]; read-out: pIC50 (converted)): 1 nM | Ki [16]: 158 nM

COc1ccc(NC(=O)Nc2ccc(Cl)cc2)cc1-c1c(Br)cnn1C(C)C
IC50 ([2]; read-out: pIC50 (converted)): 1.26 nM | Ki [9]: 0.501 nM | Ki [16]: 2.51 nM

COc1ccc(NC(=O)Nc2ccc(F)cc2F)cc1-c1c(Cl)cnn1C
IC50 ([2]; read-out: pIC50 (converted)): 1 nM | Ki [12]: 0.631 nM | Ki [7]: 316 nM

CC(C)Oc1ccc(NC(=O)Nc2ccc(Cl)cc2)cc1-c1c(Br)cnn1C
IC50 ([2]; read-out: pIC50 (converted)): 1.58 nM | Ki [12]: 0.316 nM | Ki [16]: 10 nM

Cn1ncc(Br)c1-c1cc(NC(=O)Nc2ccc(Cl)cc2)ccc1OCc1ccc(Cl)cc1
IC50 ([2]; read-out: pIC50 (converted)): 12.6 nM | Ki [9]: 20 nM | Ki [16]: 251 nM

Cn1ncc(Br)c1-c1cc(NC(=O)Nc2ccc(Cl)cc2)ccc1OCCc1ccccc1
IC50 ([2]; read-out: pIC50 (converted)): 50.1 nM | Ki [12]: 6.31 nM | Ki [16]: 794 nM

COc1ccc(NC(=O)Nc2cccc(Cl)c2)cc1-c1c(Br)cnn1C
IC50 ([2]; read-out: pIC50 (converted)): 0.398 nM | Ki [9]: 0.251 nM | Ki [16]: 15.8 nM

COc1ccc(NC(=O)Nc2cccc(C#N)c2)cc1-c1c(Br)cnn1C
IC50 ([2]; read-out: pIC50 (converted)): 6.31 nM | Ki [7]: 63.1 nM | Ki [9]: 0.501 nM

COc1ccc(NC(=O)Nc2ccc(Cl)cc2)cc1-c1c(Br)cnn1C
Tmax [19]: 3 h | IC50 [2]: 0.7 nM | IC50 ([2]; read-out: pIC50 (converted)): 0.794 nM | Activity (Rattus norvegicus [20]): Active | half-life [21]: 3 h | AUC(0-inf) [22]: 281 ng·h/mL | Ki [9]: 0.501 nM | Cmax [23]: 45 ng/mL | Activity (Rattus norvegicus [24]): Active | Ki [16]: 10 nM | ED50 (Rattus norvegicus [11]): 0.5 mg/kg

COc1ccc(NC(=O)Nc2cc(F)cc(F)c2)cc1-c1c(Br)cnn1C
IC50 ([2]; read-out: pIC50 (converted)): 1.26 nM | Ki [12]: 0.316 nM | Ki [16]: 15.8 nM

Cn1ncc(Br)c1-c1cccc(NC(=O)Nc2ccc(Cl)cc2)c1
IC50 [2]: 19 nM

COc1ccc(NC(=O)Nc2cccc(C(F)(F)F)c2)cc1-c1c(Br)cnn1C
IC50 ([2]; read-out: pIC50 (converted)): 0.398 nM | Ki [12]: 0.398 nM | Ki [16]: 15.8 nM

COc1ccc(NC(=O)Nc2ccc(OC)c(-c3c(Br)cnn3C)c2)cc1
IC50 ([2]; read-out: pIC50 (converted)): 0.398 nM | Ki [9]: 0.501 nM | Ki [16]: 126 nM
